The subject of assay [1] is Staphylococcus epidermidis. The assay is described as follows: Antimicrobial activity against Staphylococcus epidermidis. It counts as functional. Put shortly:
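S. epidermidis RP62A; broth microdilution per CLSI in Mueller-Hinton broth, inoculum 5 × 10^5 CFU/ml, 37°C for 24 h before reading. Triplicate.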

Assay [2] in a line: Inhibition of Staphylococcus epidermidis RNA polymerase mediated transcription. Put shortly: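 Transcription measured on toluene-permeabilized S. epidermidis cells, endogenous DNA as template; [5-3H]UTP incorporation read out, concentration giving 50% inhibition calculated. Triplicate.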
For assay [3], the system named is Staphylococcus epidermidis. The assay is described as follows: Ratio of MBC for Staphylococcus epidermidis to MIC for Staphylococcus epidermidis. It counts as functional. In a few lines: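 MBC obtained by extending the CLSI MIC assay (MHB, 5 × 10^5 CFU/ml, 37°C, 24 h): well portions serially diluted, spotted on MHB agar, incubated 37°C, read at 24 h as lowest concentration giving 0.1% survival. Triplicate.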

Assay [4] concerns Staphylococcus epidermidis. The assay is described as follows: Inhibition of Staphylococcus epidermidis biofilm formation assessed as reduction of >2 log 10 bacterial count in biofilm after 24 hrs. It counts as functional, organism-based. In a few lines: (§1)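 S. epidermidis RP62A biofilms grown 24 h at 37°C from 10^7 CFU/ml in MHB in polystyrene microtiter wells, rinsed, then exposed 24 h at 37°C without shaking to compound in MHB (1× to 16× MIC). Washed, lysed with DMSO, bacterial ATP read by luciferase/luciferin bioluminescence, converted to log10 CFU/well via calibration against plate counts; reduction versus unchallenged biofilm. Triplicate.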

Assay [5] has as its system Staphylococcus epidermidis. As to the kind of experiment: Inhibition of Staphylococcus epidermidis biofilm formation assessed as log 10 reduction of bacterial count in biofilm at 4 times MIC per well after 24 hrs. It counts as functional. Put shortly:
as §1

The test system of assay [6] is Staphylococcus epidermidis. As to the kind of experiment: Inhibition of Staphylococcus epidermidis biofilm formation assessed as log 10 reduction of bacterial count in biofilm at 0.025 ug/ml per well after 24 hrs. It counts as functional. In a few lines:
as §1

In brackets after ≈: the same amount, converted by molar mass. Activity calls are given as the source filed them. The calls are words filed in the database; no cut-off is given here. A value given as a limit tells only on which side of the number the result lay.

For the compound `CNC(=O)[C@@H](C)[C@H]1C(=O)/C(=C(O)/C=C/C(C)=C/[C@@H](C)[C@H]2O[C@@]3(C)O[C@H](C=C[C@@]34CO4)[C@@H]2C)C(=O)N1[C@@H]1CC[C@H](O)[C@H](C)O1` [STREPTOLYDIGIN], in assay [1], the MBC (as a rule, the lowest tested concentration that kills the bacteria rather than only halting them) came out at 100 µg/mL (≈ 166 µM) and 50 µg/mL (≈ 83.2 µM) was the least that counted as inhibitory (MIC). Besides, the IC50 – broadly, the concentration needed to halve the response being measured – in assay [2] turned out to be 2.3 µg/mL (≈ 3.83 µM). Besides, the Ratio in assay [3] worked out at 2. Moreover, in assay [4], the result was inactive.

For the compound `CO[C@H]1/C=C/O[C@@]2(C)Oc3c(C)c(O)c4c(O)c(c(/C=N/N5CCN(C)CC5)c(O)c4c3C2=O)NC(=O)/C(C)=C\C=C\[C@H](C)[C@H](O)[C@@H](C)[C@@H](O)[C@@H](C)[C@H](OC(C)=O)[C@@H]1C` [RIFAMPIN], in assay [1], the MBC was determined as 0.006 µg/mL (≈ 0.00729 µM) and the MIC (usually the least concentration at which growth counts as inhibited) is 0.006 µg/mL (≈ 0.00729 µM). In assay [2], this compound gave an IC50 of 0.04 µg/mL (≈ 0.0486 µM). Moreover, in assay [3], the Ratio was 1. For the same compound, the outcome in assay [4] was inactive.

As for `O/N=C(\Nc1ccccc1)c1cccc(C(F)(F)F)c1`, in assay [1], the MBC worked out at 100 µg/mL (≈ 357 µM) and 100 µg/mL (≈ 357 µM) was the least that counted as inhibitory (MIC). Moreover, in assay [2], the IC50 worked out at 4.2 µg/mL (≈ 15 µM). The Ratio in assay [3] is on record as 1. The Activity in assay [5] is 3.

In assay [1], `O/N=C(\Nc1cccc(Cl)c1)c1ccc(Cl)c(C(F)(F)F)c1` came in with a minimum bactericidal concentration (MBC) of 25 µg/mL (≈ 71.6 µM) and a minimal inhibitory concentration (MIC) of 25 µg/mL (≈ 71.6 µM). The compound further registered a half-inhibitory concentration (IC50) in assay [2] of 2.3 µg/mL (≈ 6.59 µM). The Ratio in assay [3] is recorded as 1. Besides, in assay [5], the Activity was 3.

For `CO[C@H]1/C=C/O[C@@]2(C)Oc3c(C)c(O)c4c(O)c(c(/C=N/N5CCN(C6CCCC6)CC5)c(O)c4c3C2=O)NC(=O)/C(C)=C\C=C\[C@H](C)[C@H](O)[C@@H](C)[C@@H](O)[C@@H](C)[C@H](OC(C)=O)[C@@H]1C` [RIFAPENTINE], the Activity in assay [6] amounted to 1.5. In assay [1], this compound displayed an MBC of 0.025 µg/mL (≈ 0.0285 µM) and an MIC of 0.012 µg/mL (≈ 0.0137 µM). In addition, in assay [2], the IC50 was determined as 0.08 µg/mL (≈ 0.0912 µM). Moreover, in assay [3], the Ratio is 2. Further, the outcome in assay [4] was inactive.

Take `CC(=O)Nc1c2sscc-2[nH]c1=O` [HOLOMYCIN]: in assay [1], the MBC is 50 µg/mL (≈ 233 µM) and the MIC worked out at 12.5 µg/mL (≈ 58.3 µM). Further, the IC50 in assay [2] is > 100 µg/mL. Further, the Ratio in assay [3] came to 4. Moreover, the result in assay [4] was inactive.

For `CO[C@H]1/C=C/O[C@@]2(C)Oc3c(C)c(O)c4c(O)c(c5c(nc6cc(C)ccn65)c4c3C2=O)NC(=O)/C(C)=C\C=C\[C@H](C)[C@H](O)[C@@H](C)[C@@H](O)[C@@H](C)[C@H](OC(C)=O)[C@@H]1C` [RIFAXIMIN], the Activity in assay [6] is listed as 1.5. In assay [1], this compound came in with an MBC of 0.025 µg/mL (≈ 0.0318 µM) and an MIC of 0.012 µg/mL (≈ 0.0153 µM). In assay [2], this compound returned an IC50 of 0.07 µg/mL (≈ 0.0891 µM). For the same compound, the Ratio in assay [3] is 2. Moreover, the result in assay [4] was inactive.

In assay [1], `CC(=O)Nc1c2sscc-2n(C)c1=O` [THIOLUTIN] yielded an MBC of 12.5 µg/mL (≈ 54.8 µM) and an MIC of 6.25 µg/mL (≈ 27.4 µM). For the same compound, the IC50 in assay [2] is > 100 µg/mL. The Ratio in assay [3] was found to be 2. Also, the outcome in assay [4] was inactive.

As to `CCOC(=O)c1c(NC(=O)Nc2ccccc2)sc2c1CCCCCC2`, in assay [1], the MBC is > 100 µg/mL and it took 6.25 µg/mL (≈ 16.8 µM) to inhibit growth (MIC). In assay [2], this compound displayed an IC50 of 0.5 µg/mL (≈ 1.34 µM). In assay [3], the Ratio is reported as >18. Besides, in assay [4], the result was inactive.

With `C=CCN1C(=O)/C(=C/c2ccc(-c3cccc(C(=O)O)c3)o2)SC1=S`, in assay [1], the MBC worked out at 25 µg/mL (≈ 67.3 µM) and the MIC was 12.5 µg/mL (≈ 33.7 µM). For the same compound, the IC50 in assay [2] was found to be 2.5 µg/mL (≈ 6.73 µM). Also, the Ratio in assay [3] came to 2. In addition, the result in assay [4] was inactive. In assay [5], the Activity amounted to 1.8.

The record behind these values is ChEMBL document CHEMBL1154413, “In vitro activities of different inhibitors of bacterial transcription against Staphylococcus epidermidis biofilm” (Antimicrob Agents Chemother, 2007).
